From ChEMBL document CHEMBL1828498, “Identification and characterization of a novel integrin-linked kinase inhibitor” (J Med Chem, 2011)
The source made the active and inactive calls. The rule behind the calls is not given here.

Assays:
[1] = tested on: MDA-MB-231; assay: Antiproliferative activity against human MDA-MB-231 cells assessed as suppression of cell viability by MTT assay; type: functional, cell-based
Method in brief: (§1)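 Cancer lines seeded 5000/well and nonmalignant PrEC/MEC 8000/well in 10% FBS, 24 h before treatment. Compound exposure 24 h in 5% FBS medium, 0.1% final DMSO. MTT (0.25 mg/mL) for 1 h at 37°C, dye solubilized in DMSO, absorbance read at 570 nm. Mean ± SD, n = 6.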

[2] = tested on: MCF7; assay: Antiproliferative activity against human MCF7 cells assessed as suppression of cell viability by MTT assay; type: functional, cell-based; method in brief: as §1
[3] = tested on: PrEC; assay: Antiproliferative activity against human PrEC cells at 1 to 5 uM by MTT assay; type: cell-based; method in brief: as §1
[4] = target: T1, Scaffold protein ILK (Homo sapiens) (UniProt Q13418); assay: Inhibition of ILK in human PC3 cells assessed as decrease in MLC phosphorylation by Western blot analysis; type: cell-based; settings: PC-3
T1 sequence (whole entry): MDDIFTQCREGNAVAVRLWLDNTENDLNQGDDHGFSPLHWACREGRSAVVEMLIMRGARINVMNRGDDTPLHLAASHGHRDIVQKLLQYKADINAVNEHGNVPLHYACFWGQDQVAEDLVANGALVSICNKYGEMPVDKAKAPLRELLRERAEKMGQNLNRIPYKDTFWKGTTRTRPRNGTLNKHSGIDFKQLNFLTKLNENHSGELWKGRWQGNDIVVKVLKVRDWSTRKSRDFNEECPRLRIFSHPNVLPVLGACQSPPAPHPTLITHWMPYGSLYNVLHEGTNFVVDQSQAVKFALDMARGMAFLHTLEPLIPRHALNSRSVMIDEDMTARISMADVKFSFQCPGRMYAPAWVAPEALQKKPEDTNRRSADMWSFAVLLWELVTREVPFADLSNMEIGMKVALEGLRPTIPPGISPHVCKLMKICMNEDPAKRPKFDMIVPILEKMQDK
Method in brief: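 PC-3 and MDA-MB-231 cells exposed 24 h in 5% FBS medium across a concentration series. Phospho-GSK3β (Ser9) and phospho-MLC (Thr18/Ser19) detected by immunoblot: SDS lysis, primary 1:1000 at 4°C for 2 h, HRP secondary, ECL. Representative of three experiments.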

[5] = target: Rapamycin-insensitive companion of mTOR (Homo sapiens) (UniProt Q6R327); assay: Inhibition of mTORC2 in human MDA-MB-231 cells assessed as PKCalpha phosphorylation by Western blot analysis; type: cell-based
Rapamycin-insensitive companion of mTOR (Homo sapiens), sequence (Q6R327 whole entry): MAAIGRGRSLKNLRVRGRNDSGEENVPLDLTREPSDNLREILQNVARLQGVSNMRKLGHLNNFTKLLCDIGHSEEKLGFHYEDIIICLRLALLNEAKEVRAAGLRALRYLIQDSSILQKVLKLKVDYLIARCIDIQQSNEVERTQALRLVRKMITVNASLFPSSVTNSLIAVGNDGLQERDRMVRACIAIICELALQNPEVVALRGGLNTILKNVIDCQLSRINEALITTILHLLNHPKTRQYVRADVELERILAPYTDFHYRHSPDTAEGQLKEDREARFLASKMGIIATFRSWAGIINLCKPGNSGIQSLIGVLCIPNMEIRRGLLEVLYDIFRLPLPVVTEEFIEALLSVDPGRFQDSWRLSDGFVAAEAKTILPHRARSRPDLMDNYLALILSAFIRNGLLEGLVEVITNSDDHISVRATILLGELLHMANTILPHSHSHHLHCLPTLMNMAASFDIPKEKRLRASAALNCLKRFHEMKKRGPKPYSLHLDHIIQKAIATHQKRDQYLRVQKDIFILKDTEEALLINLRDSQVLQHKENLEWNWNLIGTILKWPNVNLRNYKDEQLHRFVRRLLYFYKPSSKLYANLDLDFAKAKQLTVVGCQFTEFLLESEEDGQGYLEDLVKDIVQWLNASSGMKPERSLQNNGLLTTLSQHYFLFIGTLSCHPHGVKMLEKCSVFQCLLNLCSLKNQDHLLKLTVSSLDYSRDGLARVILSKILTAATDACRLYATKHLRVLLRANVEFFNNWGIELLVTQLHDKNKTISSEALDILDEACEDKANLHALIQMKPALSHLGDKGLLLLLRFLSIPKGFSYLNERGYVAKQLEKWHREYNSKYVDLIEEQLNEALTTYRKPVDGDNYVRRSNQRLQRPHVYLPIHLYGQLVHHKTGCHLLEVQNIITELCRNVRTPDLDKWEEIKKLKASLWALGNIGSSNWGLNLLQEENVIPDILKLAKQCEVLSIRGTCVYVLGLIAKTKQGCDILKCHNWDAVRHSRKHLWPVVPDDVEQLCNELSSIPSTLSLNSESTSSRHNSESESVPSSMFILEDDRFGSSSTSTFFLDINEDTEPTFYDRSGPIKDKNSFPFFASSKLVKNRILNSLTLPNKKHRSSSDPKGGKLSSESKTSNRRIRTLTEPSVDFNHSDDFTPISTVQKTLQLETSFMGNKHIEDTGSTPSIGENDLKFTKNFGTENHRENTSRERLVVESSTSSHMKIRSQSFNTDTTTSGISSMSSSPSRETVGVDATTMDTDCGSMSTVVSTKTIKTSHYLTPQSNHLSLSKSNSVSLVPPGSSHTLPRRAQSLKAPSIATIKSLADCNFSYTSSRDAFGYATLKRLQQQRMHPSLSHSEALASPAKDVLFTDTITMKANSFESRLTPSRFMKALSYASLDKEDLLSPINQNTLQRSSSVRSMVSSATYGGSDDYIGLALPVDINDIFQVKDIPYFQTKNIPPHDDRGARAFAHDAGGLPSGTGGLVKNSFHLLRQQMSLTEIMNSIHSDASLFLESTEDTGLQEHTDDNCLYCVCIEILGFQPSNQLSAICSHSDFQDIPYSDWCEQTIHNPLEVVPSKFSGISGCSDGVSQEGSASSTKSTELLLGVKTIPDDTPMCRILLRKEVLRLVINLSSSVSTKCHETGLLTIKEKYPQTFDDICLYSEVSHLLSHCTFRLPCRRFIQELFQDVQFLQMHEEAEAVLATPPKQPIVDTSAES
Method in brief: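 Cells exposed 24 h in 5% FBS medium, final DMSO 0.1%; lysed in 1% SDS/10 mM EDTA/50 mM Tris pH 8.1, equal protein on SDS-PAGE, nitrocellulose, primary antibody 1:1000 at 4°C for 2 h, HRP secondary 1:5000, ECL detection; blots representative of three independent experiments.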

[6] = tested on: PC-3; assay: Reduction in HER2 concentration in human PC3 cells after 24 hrs by Western blot analysis; type: functional, cell-based
Method in brief: (§2)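 PC-3 versus stable PC-3/CA-ILK, or SKBR3 versus transient SKBR3/CA-ILK (electroporation, used 48 h after), treated 24 h in 5% FBS medium; immunoblotting with ECL; representative of three experiments.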

[7] = tested on: PC-3; assay: Reduction in HER2 mRNA expression in human PC3 cells after 24 hrs by RT-PCR analysis; type: functional, cell-based
Method in brief: (§3)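 PC-3, PC-3/CA-ILK, SKBR3 and SKBR3/CA-ILK cells treated 24 h in 5% FBS medium; total RNA from 1 × 10^6 cells by Trizol, 1 μg reverse-transcribed, then PCR with gene-specific primers and β-actin reference.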

[8] = tested on: PC-3; assay: Reduction in HER2 mRNA expression in human PC3 cells expressing constitutively active ILK after 24 hrs by RT-PCR analysis; type: functional, cell-based; method in brief: as §3
[9] = tested on: SK-BR-3; assay: Reduction in HER2 concentration in human SKBR3 cells after 24 hrs by Western blot analysis; type: functional, cell-based; method in brief: as §2
[10] = tested on: SK-BR-3; assay: Reduction in HER2 mRNA expression in human SKBR3 cells after 24 hrs by RT-PCR analysis; type: functional, cell-based; method in brief: as §3
[11] = tested on: SK-BR-3; assay: Reduction in EGFR mRNA expression in human SKBR3 cells expressing constitutively active ILK after 24 hrs by RT-PCR analysis; type: functional, cell-based; method in brief: as §3
[12] = target: Cyclin-dependent kinase 1/cyclin B1 (Homo sapiens) (UniProt P06493+P14635); assay: Inhibition of CDK1/cyclin B at 5 uM assessed as remaining activity; type: protein-complex assay
Cyclin-dependent kinase 1/cyclin B1 (Homo sapiens), sequence (P06493 whole entry, looked up): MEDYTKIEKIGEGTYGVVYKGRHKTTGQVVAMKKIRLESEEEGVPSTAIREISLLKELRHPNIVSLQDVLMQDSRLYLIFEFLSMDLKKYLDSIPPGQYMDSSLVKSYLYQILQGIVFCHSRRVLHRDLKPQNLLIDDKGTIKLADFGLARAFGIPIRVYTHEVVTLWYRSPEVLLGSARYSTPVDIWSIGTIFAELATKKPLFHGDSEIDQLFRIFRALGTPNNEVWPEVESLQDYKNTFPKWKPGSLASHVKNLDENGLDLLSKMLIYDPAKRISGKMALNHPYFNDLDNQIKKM
Cyclin-dependent kinase 1/cyclin B1 (Homo sapiens), sequence (P14635 whole entry, looked up): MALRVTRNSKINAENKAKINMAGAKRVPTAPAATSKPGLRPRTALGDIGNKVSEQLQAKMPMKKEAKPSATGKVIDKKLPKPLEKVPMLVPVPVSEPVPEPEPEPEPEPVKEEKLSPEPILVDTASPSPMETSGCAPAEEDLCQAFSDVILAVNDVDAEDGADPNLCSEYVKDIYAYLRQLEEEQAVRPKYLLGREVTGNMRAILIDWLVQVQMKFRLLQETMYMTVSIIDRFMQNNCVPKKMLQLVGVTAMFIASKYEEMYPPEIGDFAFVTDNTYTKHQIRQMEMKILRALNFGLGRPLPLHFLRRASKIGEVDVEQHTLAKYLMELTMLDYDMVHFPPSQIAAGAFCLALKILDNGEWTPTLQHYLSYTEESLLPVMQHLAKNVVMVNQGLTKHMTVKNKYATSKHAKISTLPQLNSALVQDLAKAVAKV
Method in brief: (§4)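 Panel of 20 recombinant kinases, profiled by a commercial vendor.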

[13] = target: Glycogen synthase kinase-3 beta (Homo sapiens) (UniProt P49841); assay: Inhibition of GSK3-beta at 5 uM assessed as remaining activity; method in brief: as §4
Glycogen synthase kinase-3 beta (Homo sapiens), sequence (P49841 whole entry, looked up): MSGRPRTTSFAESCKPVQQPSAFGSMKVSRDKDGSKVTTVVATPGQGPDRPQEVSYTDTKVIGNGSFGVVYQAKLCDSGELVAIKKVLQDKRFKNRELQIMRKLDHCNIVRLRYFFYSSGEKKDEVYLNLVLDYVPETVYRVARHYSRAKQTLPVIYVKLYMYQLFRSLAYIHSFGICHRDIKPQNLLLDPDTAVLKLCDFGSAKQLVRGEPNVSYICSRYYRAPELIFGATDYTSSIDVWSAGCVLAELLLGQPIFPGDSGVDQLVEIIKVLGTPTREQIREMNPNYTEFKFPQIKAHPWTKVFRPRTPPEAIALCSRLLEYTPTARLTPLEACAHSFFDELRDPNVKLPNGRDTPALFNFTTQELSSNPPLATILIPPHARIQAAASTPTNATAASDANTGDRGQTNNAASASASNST

[14] = target: Inhibitor of nuclear factor kappa-B kinase subunit beta (Homo sapiens) (UniProt O14920); assay: Inhibition of IKK-beta at 5 uM assessed as remaining activity; method in brief: as §4
Inhibitor of nuclear factor kappa-B kinase subunit beta (Homo sapiens), sequence (O14920 whole entry): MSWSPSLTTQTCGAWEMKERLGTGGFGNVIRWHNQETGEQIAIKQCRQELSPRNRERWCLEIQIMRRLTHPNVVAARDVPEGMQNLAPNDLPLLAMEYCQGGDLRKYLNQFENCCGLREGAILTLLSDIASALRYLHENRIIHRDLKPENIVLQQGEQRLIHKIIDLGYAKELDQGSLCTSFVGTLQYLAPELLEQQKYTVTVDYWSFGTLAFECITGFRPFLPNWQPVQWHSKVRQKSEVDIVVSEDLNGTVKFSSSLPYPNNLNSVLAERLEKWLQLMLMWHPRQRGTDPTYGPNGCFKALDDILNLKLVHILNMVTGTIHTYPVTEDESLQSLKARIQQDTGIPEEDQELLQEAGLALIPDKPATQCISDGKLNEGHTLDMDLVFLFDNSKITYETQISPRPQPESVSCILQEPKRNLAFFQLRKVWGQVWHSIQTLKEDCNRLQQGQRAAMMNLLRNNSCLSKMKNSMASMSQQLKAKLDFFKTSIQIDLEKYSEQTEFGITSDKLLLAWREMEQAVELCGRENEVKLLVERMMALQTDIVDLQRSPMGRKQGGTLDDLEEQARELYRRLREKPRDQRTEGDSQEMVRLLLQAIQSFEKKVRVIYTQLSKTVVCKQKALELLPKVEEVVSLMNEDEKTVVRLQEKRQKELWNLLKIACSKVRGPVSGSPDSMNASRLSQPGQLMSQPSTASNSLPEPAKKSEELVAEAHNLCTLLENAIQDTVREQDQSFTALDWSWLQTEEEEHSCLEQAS

[15] = target: Protein kinase C alpha type (Homo sapiens) (UniProt P17252); assay: Inhibition of PKCalpha at 5 uM assessed as remaining activity
[16] = target: Ribosomal protein S6 kinase beta-1 (Homo sapiens) (UniProt P23443); assay: Inhibition of p70S6K in human PC3 cells assessed as decrease in phosphorylated p70S6K by Western blot analysis; type: cell-based; settings: PC-3
Ribosomal protein S6 kinase beta-1 (Homo sapiens), sequence (P23443 whole entry, looked up): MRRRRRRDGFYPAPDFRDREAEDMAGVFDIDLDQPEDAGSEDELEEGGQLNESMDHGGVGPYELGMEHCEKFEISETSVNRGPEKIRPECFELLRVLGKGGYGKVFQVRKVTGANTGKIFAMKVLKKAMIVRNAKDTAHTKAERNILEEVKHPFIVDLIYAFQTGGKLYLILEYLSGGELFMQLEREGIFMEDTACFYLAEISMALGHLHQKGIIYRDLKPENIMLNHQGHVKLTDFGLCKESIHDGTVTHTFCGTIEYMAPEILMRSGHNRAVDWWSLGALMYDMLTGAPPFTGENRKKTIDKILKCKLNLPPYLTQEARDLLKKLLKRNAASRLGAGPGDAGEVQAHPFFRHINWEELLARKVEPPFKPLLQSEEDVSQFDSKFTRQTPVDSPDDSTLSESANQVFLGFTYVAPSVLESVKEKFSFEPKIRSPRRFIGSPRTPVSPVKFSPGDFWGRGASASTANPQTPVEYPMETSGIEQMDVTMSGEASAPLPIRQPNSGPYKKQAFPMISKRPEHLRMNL
Method in brief: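 PC-3 cells (parental, or stable GFP-CA-ILK clones selected with G418 250 μg/mL and GFP sorting) exposed 24 h in 5% FBS medium; SDS lysis, immunoblot at 1:1000 primary, ECL; representative of three experiments.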

[17] = target: T1, Scaffold protein ILK (Homo sapiens); assay: Inhibition of ILK in human PC3 cells assessed as decrease in phosphorylated JNK concentration by Western blot analysis; type: cell-based; settings: PC-3
Method in brief: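 PC-3 cells exposed to graded concentrations for 24 h in 5% FBS medium. Immunoblotting for phospho-Tyr397-FAK, ERK1/2, p38 and JNK. Lysis in 1% SDS buffer, primary antibody 1:1000 at 4°C for 2 h, ECL. Three independent experiments.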

[18] = tested on: Mus musculus; assay: Toxicity in nude mouse assessed as weight loss at 25 mg/kg, po administered for 35 days; type: organism-based; design: dose 25 mg/kg, route oral; settings: in vivo, 840 h
Method in brief: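 Male NCr nude mice bearing s.c. PC-3 tumors, dosed once daily by oral gavage in 0.5% methylcellulose/0.1% Tween 80 vehicle, 10 μL/g, for 35 days; body weight recorded weekly.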

[19] = tested on: Mus musculus; assay: Inhibition of phosphorylation of Ser-437-Akt in human PC3 cells xenografted nude mouse tumor lysate at 25 mg/kg, po administered for 35 days by Western blot analysis; type: functional, organism-based; design: dose 25 mg/kg; settings: Neoplasm, PC-3
Method in brief: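 Tumors harvested at terminal sacrifice after 35 days of daily oral dosing, snap-frozen and stored at -80°C; lysates immunoblotted, three representative tumors per group.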

[20] = tested on: Mus musculus; assay: Decrease in phosphorylation of EGFR in human PC3 cells xenografted nude mouse tumor lysate at 25 mg/kg, po administered for 35 days by Western blot analysis; type: functional, organism-based; design: dose 25 mg/kg; settings: Neoplasm, PC-3
Method in brief: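 Male NCr athymic nude mice, 5–7 weeks, with s.c. PC-3 xenografts (0.5 × 10^6 cells in 50% Matrigel), dosed by oral gavage once daily for 35 days. Vehicle 0.5% methylcellulose, 0.1% Tween 80 in water, 10 μL/g. Tumors snap-frozen at sacrifice; three tumors per group immunoblotted.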

[21] = tested on: PC-3; assay: Induction of apoptosis in human PC3 cells assessed as early apoptotic cells at 3 uM by annexin V/PI staining (reference value: 5.6%); type: functional

IC50 [1]: 1 µM
IC50 [2]: 2.5 µM
inhibition [4]: Active
inhibition [5]: inactive
Activity [12]: 73%
Activity [13]: 142%
Activity [14]: 102%
Activity [15]: 97%
inhibition [16]: inactive
inhibition [17]: inactive
SMILES: CNC(=O)CCc1cc(-c2ccc(-c3ccc(C(F)(F)F)cc3)cc2)n(-c2ccc(N3CCNCC3)cc2)n1
inhibition (INH) [3]: Not Active
Activity [6]: Dose-dependent effect
Activity [7]: Dose-dependent effect
Activity [8]: inactive
Activity [9]: Dose-dependent effect
Activity [10]: Dose-dependent effect
Activity [11]: inactive
Activity [18]: Non-toxic
Activity [19]: Dose-dependent effect
Activity [20]: Active
Activity [21]: 12.1%
